The source made the active and inactive calls. The rule behind the calls is not given here.
Assays:
[1] = tested on: K562; experiment: Antiproliferative activity against human K562 cells assessed as inhibition of cell proliferation incubated for 48 hrs by MTT assay; assay type: functional, cell-based; conditions: K562, 48 h
In short: (§1)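 MTT growth assay. K562 and K562R (T315I) cells grown in RPMI 1640 with 10% FBS. Hek293 and EA.hy926 cells grown in DMEM with 10% FBS. About 2.5 × 10^3 exponential-phase cells per well, preincubated 12 h at 37 °C in 5% CO2. Serially diluted compounds added for 48 h, then MTT at 0.5 mg/mL final for 4 h. Formazan dissolved in DMSO, A490 read, IC50 calculated from inhibition ratios.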

[2] = target: Bcr/Abl fusion protein (Homo sapiens, UniProt P00519); experiment: Inhibition of wild type Bcr-Abl (unknown origin) incubated for 1 hr in presence of ATP by ADP-Glo kinase assay; assay type: protein assay
[3] = target: Bcr/Abl fusion protein (Homo sapiens, UniProt P00519, T315I); experiment: Inhibition of wild type Bcr-Abl T315I mutant (unknown origin) incubated for 1 hr in presence of ATP by ADP-Glo kinase assay; assay type: protein assay
[4] = tested on: K562; experiment: Induction of apoptosis in human K562 cells assessed as early apoptotic cells at 20 uM after 48 hrs by annexinV/FITC-propidium iodide staining based flow cytometry (reference value: 2.98 %); assay type: functional
[5] = tested on: K562; experiment: Induction of apoptosis in human K562 cells assessed as late apoptotic cells at 20 uM after 48 hrs by annexinV/FITC-propidium iodide staining based flow cytometry (reference value: 12.60 %); assay type: functional
[6] = target: T1, Bcr/Abl fusion protein (Homo sapiens) (UniProt P00519+P11274); experiment: Inhibition of Bcr-Abl phosphorylation in human K562 cells at 10 uM measured after 48 hrs by Western blot analysis; assay type: cell-based
In short: (§2)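 Western blot. K562 cells treated 48 h with DMSO vehicle or compound at 1, 5, 10 or 15 µM. Lysates were normalized by BCA and equal protein run on SDS-PAGE, then transferred to PVDF and blocked in 5% milk/TBS-0.1% Tween-20. Probed overnight at 4 °C with p-Bcr-Abl and GAPDH antibodies, then with HRP secondaries for 2 h at room temperature. Read-out was p-Bcr-Abl/GAPDH ratio.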

[7] = tested on: K562; experiment: Induction of apoptosis in human K562 cells assessed as early apoptotic cells at 1 uM after 48 hrs by annexinV/FITC-propidium iodide staining based flow cytometry (reference value: 2.98 %); assay type: functional
[8] = tested on: K562; experiment: Induction of apoptosis in human K562 cells assessed as viable cells at 10 uM after 48 hrs by annexinV/FITC-propidium iodide staining based flow cytometry (reference value: 84.19 %); assay type: functional; conditions: read-out: Activity
[9] = tested on: K562; experiment: Induction of apoptosis in human K562 cells assessed as viable cells at 1 uM after 48 hrs by annexinV/FITC-propidium iodide staining based flow cytometry (reference value: 84.19 %); assay type: functional; conditions: read-out: Activity
[10] = tested on: EA.hy 926; experiment: Cytotoxicity against human EA.hy926 cells assessed as cell growth inhibition incubated for 48 hrs by MTT assay; assay type: cell-based; conditions: ea.hy 926, 48 h; in short: as §1
[11] = tested on: K-562R; experiment: Antiproliferative activity against T315I mutant expressing human K-562R cells assessed as inhibition of cell proliferation incubated for 48 hrs by MTT assay; assay type: functional, cell-based; in short: as §1
[12] = tested on: HEK293; experiment: Cytotoxicity against human HEK293 cells assessed as cell growth inhibition incubated for 48 hrs by MTT assay; assay type: cell-based; conditions: hek293, 48 h; in short: as §1
[13] = tested on: K562; experiment: Induction of apoptosis in human K562 cells assessed as early apoptotic cells at 10 uM after 48 hrs by annexinV/FITC-propidium iodide staining based flow cytometry (reference value: 2.98 %); assay type: functional
[14] = tested on: K562; experiment: Induction of apoptosis in human K562 cells assessed as late apoptotic cells at 10 uM after 48 hrs by annexinV/FITC-propidium iodide staining based flow cytometry (reference value: 12.60 %); assay type: functional
[15] = tested on: K562; experiment: Induction of apoptosis in human K562 cells assessed as late apoptotic cells at 1 uM after 48 hrs by annexinV/FITC-propidium iodide staining based flow cytometry (reference value: 12.60 %); assay type: functional
[16] = tested on: K562; experiment: Induction of apoptosis in human K562 cells assessed as necrotic cells at 20 uM after 48 hrs by annexinV/FITC-propidium iodide staining based flow cytometry (reference value: 0.23 %); assay type: functional
[17] = target: T1, Bcr/Abl fusion protein (Homo sapiens); experiment: Inhibition of Bcr-Abl in human K562 cells assessed as decrease in tyrosine phosphorylation measured after 48 hrs by Western blot analysis; assay type: cell-based; conditions: dose 1-15 µM; in short: as §2
[18] = tested on: K562; experiment: Induction of apoptosis in human K562 cells assessed as necrotic cells at 10 uM after 48 hrs by annexinV/FITC-propidium iodide staining based flow cytometry (reference value: 0.23 %); assay type: functional
[19] = tested on: K562; experiment: Induction of apoptosis in human K562 cells assessed as viable cells at 20 uM after 48 hrs by annexinV/FITC-propidium iodide staining based flow cytometry (reference value: 84.19 %); assay type: functional; conditions: read-out: Activity
[20] = tested on: K562; experiment: Induction of apoptosis in human K562 cells assessed as necrotic cells at 1 uM after 48 hrs by annexinV/FITC-propidium iodide staining based flow cytometry (reference value: 0.23 %); assay type: functional
[21] = tested on: K-562R; experiment: Antiproliferative activity against T315I mutant expressing human K-562R cells assessed as inhibition of cell proliferation at 100 uM incubated for 48 hrs by MTT assay relative to control; assay type: functional; in short: as §1

| Compound | IC50 [1] | IC50 [2] | IC50 [3] | other results |
| --- | --- | --- | --- | --- |
| CCN(CC)C(=O)c1cncc(-c2cccc(C(=O)N[C@H]3CN[C@@H](C(=O)Nc4ccc(Cl)c(C(F)(F)F)c4)C3)c2)c1 | 24.9 µM | 3.75 µM | 42.7 µM | – |
| CN(C)CCNC(=O)c1cncc(-c2ccc(C(=O)N[C@H]3CN[C@@H](C(=O)Nc4ccc(Cl)c(C(F)(F)F)c4)C3)cc2)c1 | 4.56 µM | 4.23 µM | 22.1 µM | – |
| O=C(NC1CC1)c1cncc(-c2cccc(C(=O)N[C@H]3CN[C@@H](C(=O)Nc4ccc(Cl)c(C(F)(F)F)c4)C3)c2)c1 | 27.3 µM | 16 µM | 26.6 µM | – |
| Nc1ccc(-c2cccc(C(=O)N[C@H]3CN[C@@H](C(=O)Nc4ccc(Cl)c(C(F)(F)F)c4)C3)c2)cn1 | 20 µM | 12 µM | 103 µM | – |
| CCN(CC)C(=O)c1cncc(-c2ccc(C(=O)N[C@H]3CN[C@@H](C(=O)Nc4ccc(Cl)c(C(F)(F)F)c4)C3)cc2)c1 | 55.5 µM | 7.4 µM | 50.5 µM | – |
| CN(C)CCNC(=O)c1cncc(-c2cccc(C(=O)N[C@H]3CN[C@@H](C(=O)Nc4ccc(Cl)c(C(F)(F)F)c4)C3)c2)c1 | 19.8 µM | 2.41 µM | 21.7 µM | – |
| CC(C)(C)C(=O)Nc1ccc(-c2ccc(C(=O)N[C@H]3CN[C@@H](C(=O)Nc4ccc(Cl)c(C(F)(F)F)c4)C3)cc2)cn1 | 11.6 µM | 2.64 µM | 50.3 µM | – |
| Cc1ccc(C(=O)Nc2ccc(CN3CCN(C)CC3)c(C(F)(F)F)c2)cc1C#Cc1cnc2cccnn12 [PONATINIB] | – | – | – | IC50 [11]: 0.093 µM |
| CC(=O)Nc1ccc(-c2cccc(C(=O)N[C@H]3CN[C@@H](C(=O)Nc4ccc(Cl)c(C(F)(F)F)c4)C3)c2)cn1 | 8.71 µM | 0.49 µM | 24.6 µM | – |
| Cc1ccc(NC(=O)c2ccc(CN3CCN(C)CC3)cc2)cc1Nc1nccc(-c2cccnc2)n1 [IMATINIB] | – | – | – | inhibition at 100 µM [21]: 45% |
| O=C(NC1CC1)c1cncc(-c2ccc(C(=O)N[C@H]3CN[C@@H](C(=O)Nc4ccc(Cl)c(C(F)(F)F)c4)C3)cc2)c1 | 65.3 µM | 61.2 µM | 39 µM | – |
| CC(C)(C)C(=O)Nc1ccc(-c2cccc(C(=O)N[C@H]3CN[C@@H](C(=O)Nc4ccc(Cl)c(C(F)(F)F)c4)C3)c2)cn1 | 28 µM | 4.63 µM | 147 µM | – |
| Nc1ccc(-c2ccc(C(=O)N[C@H]3CN[C@@H](C(=O)Nc4ccc(Cl)c(C(F)(F)F)c4)C3)cc2)cn1 | 9.13 µM | 9.18 µM | 14.1 µM | – |
| CC(=O)Nc1ccc(-c2ccc(C(=O)N[C@H]3CN[C@@H](C(=O)Nc4ccc(Cl)c(C(F)(F)F)c4)C3)cc2)cn1 | 22.8 µM | 34.5 µM | 13 µM | – |
| C[C@H](NC(=O)c1cccc(-c2cncc(C(=O)NCCN(C)C)c2)c1)C(=O)Nc1ccc(Cl)c(C(F)(F)F)c1 | 7.92 µM | 0.64 µM | 2.41 µM | – |
| C[C@H](NC(=O)c1cccc(-c2cncc(C(=O)NC3CC3)c2)c1)C(=O)Nc1ccc(Cl)c(C(F)(F)F)c1 | 15.1 µM | 1.46 µM | 7.83 µM | – |
| CCN(CC)C(=O)c1cncc(-c2cccc(C(=O)N[C@@H](C)C(=O)Nc3ccc(Cl)c(C(F)(F)F)c3)c2)c1 | 29.9 µM | 0.29 µM | 86 µM | – |
| CS(=O)(=O)Nc1ccc(-c2cccc(C(=O)N[C@H]3CN[C@@H](C(=O)Nc4ccc(Cl)c(C(F)(F)F)c4)C3)c2)cn1 | 24.6 µM | 6.48 µM | 16.2 µM | – |

Now from value to molecule, other results behind:

| IC50 [1] | IC50 [2] | IC50 [3] | Compound | other results |
| --- | --- | --- | --- | --- |
| 5.95 µM | 0.77 µM | 7.51 µM | C[C@H](NC(=O)c1ccc(-c2ccc(N)nc2)cc1)C(=O)Nc1ccc(Cl)c(C(F)(F)F)c1 | – |
| 42.8 µM | 0.6 µM | 38.6 µM | CC(=O)Nc1ccc(-c2cccc(C(=O)N[C@@H](C)C(=O)Nc3ccc(Cl)c(C(F)(F)F)c3)c2)cn1 | – |
| 18.4 µM | 4.48 µM | 244 µM | C[C@H](NC(=O)c1cccc(-c2ccc(NC(=O)C(C)(C)C)nc2)c1)C(=O)Nc1ccc(Cl)c(C(F)(F)F)c1 | – |
| 8.09 µM | 4.4 µM | 86.8 µM | C[C@H](NC(=O)c1cccc(-c2ccc(N)nc2)c1)C(=O)Nc1ccc(Cl)c(C(F)(F)F)c1 | – |
| 45 µM | 0.15 µM | 36.9 µM | CS(=O)(=O)Nc1ccc(-c2ccc(C(=O)N[C@H]3CN[C@@H](C(=O)Nc4ccc(Cl)c(C(F)(F)F)c4)C3)cc2)cn1 | – |
| 7.45 µM | 0.041 µM | 0.53 µM | C[C@H](NC(=O)c1ccc(-c2ccc(NC(=O)C(C)(C)C)nc2)cc1)C(=O)Nc1ccc(Cl)c(C(F)(F)F)c1 | Activity [4]: 11.48%; Activity [5]: 50.94%; inhibition [6]: Active; Activity [7]: 3.39%; viability at 10 µM [8]: 36.5%; viability at 1 µM [9]: 74.5%; Activity [10]: Non-Toxic; IC50 [11]: 9.1 µM; Activity [12]: Non-Toxic; Activity [13]: 10.03%; Activity [14]: 48.96%; Activity [15]: 21.11%; Activity [16]: 1.65%; inhibition [17]: Dose-dependent effect; Activity [18]: 4.57%; viability at 20 µM [19]: 35.9%; Activity [20]: 0.98% |
| 20.2 µM | 0.011 µM | 59.9 µM | CCN(CC)C(=O)c1cncc(-c2ccc(C(=O)N[C@@H](C)C(=O)Nc3ccc(Cl)c(C(F)(F)F)c3)cc2)c1 | – |
| 4.66 µM | 3.34 µM | 129 µM | C[C@H](NC(=O)c1cccc(-c2ccc(NS(C)(=O)=O)nc2)c1)C(=O)Nc1ccc(Cl)c(C(F)(F)F)c1 | – |
| 396 µM | 9.38 µM | 4.99 µM | C[C@H](NC(=O)c1ccc(-c2cncc(C(=O)NC3CC3)c2)cc1)C(=O)Nc1ccc(Cl)c(C(F)(F)F)c1 | – |
| 7.24 µM | 3.77 µM | 9.95 µM | C[C@H](NC(=O)c1ccc(-c2ccc(NS(C)(=O)=O)nc2)cc1)C(=O)Nc1ccc(Cl)c(C(F)(F)F)c1 | – |
| 107 µM | 0.2 µM | 22.4 µM | CC(=O)Nc1ccc(-c2ccc(C(=O)N[C@@H](C)C(=O)Nc3ccc(Cl)c(C(F)(F)F)c3)cc2)cn1 | – |
| 4.65 µM | 6.62 µM | 2.28 µM | C[C@H](NC(=O)c1ccc(-c2cncc(C(=O)NCCN(C)C)c2)cc1)C(=O)Nc1ccc(Cl)c(C(F)(F)F)c1 | – |

From ChEMBL document CHEMBL5055648, “Design, synthesis, and biological evaluation of novel Bcr-AblT315I inhibitors incorporating amino acids as flexible linker” (Bioorg Med Chem, 2021)
